Measured values as given in paper PMC6133078 (European Journal of Drug Metabolism and Pharmacokinetics, 2018).
Counter-ions that a name gives are not always drawn.

Columns and labels:
[1] = test system: xenograft; settings: xenograft mice model; preliminary studies; cited from earlier work
[2] = Stability tests of puquitinib in human plasma QC samples; format: physicochemical; settings: in words
Summary of the method: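 Plasma QC samples (3.00, 250.00, 400.00 ng/mL) were tested three ways: extracted samples at room temperature for about 72 h; three freeze (−80 °C) and thaw (room temperature) cycles within a month, analysed in triplicate; and storage at −80 °C for 1 month. Quantified by HPLC–MS/MS against same-day calibration; accuracy given as RE%.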

[3] = test system: several cancer cell lines, such as lung, breast, ovarian, colon, prostate cancer, leukemia, lymphoma and osteosarcoma; settings: according to the data in vitro; cited from earlier work

stability during short-term, freeze and thaw and long-term tests [2]: good stability
Structure (SMILES): c1cnc2ccc(Nc3nc(NC4CC4)c4nc[nH]c4n3)cc2c1 [puquitinib, Puquitinib mesylate]
antitumor efficacy [1]: clear antitumor efficacy | IC50 [3]: 500 to 2000 nM
